ASAP1 inh: inhibitors of human ASAP1 ArfGAP activity, primary screen, biochemical, fluorescence polarization | Arf-GAP with SH3 domain, ANK repeat and PH domain-containing protein 1 (Homo sapiens), … | ASAP1-stimulated ARF1 GTP hydrolysis, GDP FP detection | inhibition, % at 16.5 µM | 360,000 compounds, 0.19% hits; in the data active = inhibition above about 25%;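 note: 0% = vehicle with enzyme and substrate and 100% = no enzyme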
Target sequence (Q9ULH1 325-724 limits assumed): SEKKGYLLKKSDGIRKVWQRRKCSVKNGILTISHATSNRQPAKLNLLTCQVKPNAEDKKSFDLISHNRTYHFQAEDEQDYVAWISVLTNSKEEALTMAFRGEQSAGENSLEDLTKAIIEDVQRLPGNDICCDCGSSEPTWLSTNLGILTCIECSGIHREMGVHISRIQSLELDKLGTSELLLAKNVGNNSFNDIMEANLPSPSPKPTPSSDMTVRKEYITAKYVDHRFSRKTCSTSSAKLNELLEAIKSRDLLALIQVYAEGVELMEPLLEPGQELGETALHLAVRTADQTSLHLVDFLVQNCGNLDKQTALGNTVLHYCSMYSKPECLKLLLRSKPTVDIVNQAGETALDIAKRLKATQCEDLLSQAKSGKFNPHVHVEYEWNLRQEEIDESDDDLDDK
ARFGAP1 inh: inhibitors of rat ARFGAP1 GAP activity, primary screen, biochemical, fluorescence polarization, GDP tracer; ADP-ribosylation factor GTPase-activating protein 1 (Rattus norvegicus), Q62848; 360,000 compounds, 0.26% hits; Arfgap1-stimulated ARF1 GTP hydrolysis, GDP FP detection; inhibition, % at 16.5 µM;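 active = inhibition above a per-plate limit, mean inhibition of low control wells plus 3 SD, cut at about 25% in these data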;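 note: 0% = DMSO wells with enzyme and 100% = wells lacking Arfgap1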
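Material – truncated rat Arfgap1 GAP domain · Buffer or medium – HEPES-based buffer, pH 7.5 · Reagent – human ARF1(Δ1-17)-GTP substrate · Dosing – 16.5 µM single point, 1.26% DMSO · Schedule – GTP hydrolysis reaction 2 h at 25 °C · Technique – GDP detection by fluorescence polarization · Benchmarks – No-Arfgap1 wells (100%) versus DMSO full-reaction wells (0%) · Repeats – single replicate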
rCAG RNA binder: binders of r(CAG) RNA repeats, primary screen, biochemical, fluorescence | r(CAG) RNA repeat, TO-PRO-1 dye displacement fluorescence | inhibition, % at 3 µM | 370,000 compounds, 1.3% hits;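 active = inhibition above the plate cutoff, the mean of all test compounds on that plate plus 3 SD, cut at about 35% in these data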;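 note: 0% = DMSO alone and 100% = 100 µM mitoxantrone as full dye displacement; higher means more dye released from RNA so lower well fluorescence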
NadD inh: inhibitors of S. aureus NadD, primary screen, biochemical, colorimetric, uHTS. AID 602399, 2012. Nicotinate-nucleotide adenylyltransferase NadD (Staphylococcus aureus N315). purified NadD enzyme, colorimetric absorbance read-out. 360,000 compounds, 0.78% hits. inhibition, % at 20 µM; in the data active = inhibition above about 26%
rCAG bind conf: small molecules binding CAG repeat RNA – biochemical, fluorescence, confirmation; shares compounds with rCAG RNA binder; r(CAG) RNA repeat, TO-PRO-1 dye displacement fluorescence; inhibition, % at 3 µM; 4,300 compounds, 70% hits; AID 652065, 2013;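 active = inhibition above a per-plate cutoff, the mean inhibition of sample wells plus 3 SD, cut at about 35% in these data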;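 note: loss of TO-PRO-1 fluorescence as compound displaces dye from 1x1 AA loop RNA; 0% = DMSO only wells and 100% = 100 µM mitoxantrone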
dCAG dye counter: displacement of TO-PRO-1 from CAG DNA duplex, counter-screen for rCAG RNA repeat binder project, biochemical, fluorescence, TO-PRO-1 dye, d(CAG) DNA oligo | shares compounds with rCAG RNA binder | d(CAG) DNA oligo TO-PRO-1 dye displacement | inhibition, % at 3 µM | 4,300 compounds, 94% hits | AID 652068, 2013;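 active = inhibition above its plate's cutoff, the mean test-well inhibition plus 3 SD, cut at about 4.8% in these data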;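 note: 0% = DNA dye mix with DMSO and 100% = 100 µM mitoxantrone; hits displace the dye from DNA and so lower well fluorescence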
An asterisk follows results filed as active; / = no result shown. Rows were chosen to be rich in hits. Some 2.2% of all compounds tested hit in one or more screens of this group.

SMILES	ASAP1 inh	ARFGAP1 inh	rCAG RNA binder	NadD inh	rCAG bind conf	dCAG dye counter
CCOc1ccc2nc(NS(=O)(=O)c3ccc4c(c3)n(C)c(=O)n4C)sc2c1	2	-4	44*	7	26	8.3*
O=C(O)COc1ccc(/C=C2\SC(=Nc3ccccc3)N(c3ccccc3)C2=O)cc1	1	0	14	2	/	/
Cc1[nH]c2ccccc2c1/C=N/NC(=O)c1cccc(S(=O)(=O)Nc2ccccc2Cl)c1	5	-4	48*	13	63*	21*
Cc1ccc2cc(C3C(C#N)=C(N)Oc4c3ccc3cccnc43)c(=O)[nH]c2c1 (stereo not drawn)	/	/	/	19	/	/
COc1cc(C2c3c([nH]c(=O)[nH]c3=O)Nc3ccc4ccccc4c32)cc(OC)c1OC (stereo not drawn)	1	-12	42*	7	30	10*
CCOC(=O)N1CCN(C(=O)c2cccn3c(=O)c4c5c(sc4nc23)CCCC5)CC1	9	9	-3	6	/	/
COc1cc(CCc2ccccc2)c(C(=O)O)c(O)c1C/C=C(/C)CCC=C(C)C	4	1	93*	23	82*	47*
COc1ccc(NC(=O)CSc2nc(O)cc(=O)n2-c2ccc(OC)cc2)cc1	2	6	40*	-2	13	4.5*
CN(C)S(=O)(=O)c1cccc(-c2nn(-c3ccccc3)cc2/C=C2\SC(=S)NC2=O)c1	10	-8	69*	27	89*	66*
O=C(COC(=O)c1cccnc1Cl)Nc1cc(S(=O)(=O)N2CCCCC2)ccc1Cl	-10	10	1	-10	/	/
COC(=O)c1ccc(-c2cccc(CN3CCN(c4ncc(Cc5ccccc5)cn4)CC3)c2)cc1	-8	5	4	/	/	/
O=C(N[C@@H](Cc1ccc(Br)cc1)C(=O)O)OCC1c2ccccc2-c2ccccc21	2	-1	39*	1	69*	28*
Cc1c(NC(=O)C2CCCN(S(=O)(=O)c3c(C(C)C)cc(C(C)C)cc3C(C)C)C2)c(=O)n(-c2ccccc2)n1C (stereo not drawn)	/	/	7	/	/	/
COC(=O)C[C@@H]1CC[C@H]2[C@@H](COc3ccc(NC(=O)Nc4ccccc4Cl)cc3C(=O)N2C)O1	/	/	3	/	/	/
O=C(/C=C/c1ccccc1)Nc1cccc(S(=O)(=O)Nc2ccccc2F)c1	2	1	38*	3	40*	13*
COc1ccc(C(=O)N2CCC(Oc3cccnc3)CC2)c(OC)c1	/	/	1	/	/	/
O=C(O)COc1ccccc1/C=C1\SC(=Nc2ccc(F)cc2)N(c2ccc(F)cc2)C1=O	1	-2	40*	4	65*	24*
Cc1cc2nc(-c3cccc(Cl)c3)c(Cc3ccccc3)n2c(C)c1Br	/	/	/	14	/	/
N#Cc1c(N)n(C2OC(CO)C(O)C2O)c2ncnc(N)c12 (stereo not drawn)	-11	1	0	0	/	/
Cc1cc(C)cc(-n2cccc2/C=C2/C(=N)N3C(=NC2=O)SN=C3S(C)(=O)=O)c1	-4	-16	89*	21	88*	61*
O=[N+]([O-])c1cc(C(F)(F)F)cc([N+](=O)[O-])c1NCCNC(=S)Nc1ccc(Cl)c(Cl)c1	-7	9	36*	2	22	6.6*
Brc1ccc(Cn2nnc(-c3ccc(N4CCOCC4)cc3)n2)cc1	/	/	2	/	/	/
CCOC(=O)CSc1nc2c(sc(=S)n2-c2ccccc2)c(=O)[nH]1	-9	-3	26	0	/	/
Cc1ccc(C)c(N2CCN(C(=O)Cc3c(C(=O)O)[nH]c4ccc(Cl)cc34)CC2)c1	7	-11	57*	15	64*	25*
CCc1ccc(CC2S/C(=C(\C#N)C(C)=O)NC2=O)cc1 (stereo not drawn)	-7	-4	37*	0	20	2

Screens: PubChem BioAssay, several laboratories
